Results published in ChEMBL document CHEMBL4024779, “Novel Terminal Bipheny-Based Diapophytoene Desaturases (CrtN) Inhibitors as Anti-MRSA/VISR/LRSA Agents with Reduced hERG Activity” (J Med Chem, 2018).
Active and inactive are the calls of the source. The rule behind the calls is not given here.

Legend:
[1] = tested on: Staphylococcus aureus; experiment: In vivo anti-virulence activity against Staphylococcus aureus Newman infected in BALB/c mouse model assessed as reduction in bacterial load in heart at 0.4 mg bid for 4.5 days administered intraperitoneally 24 hrs prior to infection by serial dilution method; assay type: functional, organism-based
Method in brief: (§1)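 Mice (n=10 per group) got 2.3 × 10^7 CFU S. aureus Newman by retro-orbital injection. Compound was given intraperitoneally b.i.d., either 24 h before infection (4.5 d) or 6 h after infection (3.5 d). Mice were sacrificed after 4.5 d and CFU counted in kidneys and hearts. Groups were compared by two-tailed Mann-Whitney test.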

[2] = tested on: Staphylococcus aureus; experiment: In vivo anti-virulence activity against Staphylococcus aureus Newman infected in BALB/c mouse model assessed as reduction in bacterial load in kidneys at 0.1 mg bid for 3.5 days administered intraperitoneally 6 hrs post infection by serial dilution method; assay type: functional, organism-based; method in brief: as §1
[3] = tested on: Staphylococcus aureus; experiment: In vivo anti-virulence activity against methicillin-resistant Staphylococcus aureus Mu50 infected in BALB/c mouse model assessed as reduction in bacterial load in kidneys at 0.4 mg bid for 3.5 days administered intraperitoneally 6 hrs post infection by serial dilution method; assay type: functional; set-up: scale not given: the % may be the effect or the level left
Method in brief: (§2)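 Mice (n=10 per group) infected retro-orbitally with S. aureus Mu50 (1.1 × 10^9 or 1.3 × 10^9 CFU) or NRS271 (2.3 × 10^8 CFU). Compound given i.p. b.i.d., either 6 h after infection for 3.5 d or 24 h before infection for 4.5 d. Mice killed after 4.5 d; log10 CFU per organ counted in kidneys and hearts. Two-tailed Mann−Whitney test.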

[4] = tested on: Staphylococcus aureus; experiment: Antibacterial activity against Staphylococcus aureus Newman derived after 12 passage by broth dilution method; assay type: functional
[5] = tested on: Staphylococcus aureus; experiment: In vivo anti-virulence activity against Staphylococcus aureus Newman infected in BALB/c mouse model assessed as reduction in bacterial load in kidneys at 0.1 mg bid for 4.5 days administered intraperitoneally 24 hrs prior to infection by serial dilution method; assay type: functional, organism-based; method in brief: as §1
[6] = tested on: Staphylococcus aureus; experiment: Antibacterial activity against methicillin-resistant Staphylococcus aureus Mu50 assessed as change in bacterial growth at 0.2 mM […]; assay type: functional
[7] = tested on: Staphylococcus aureus; experiment: Antibacterial activity against Staphylococcus aureus Newman assessed as change in bacterial growth at 0.2 mM […]; assay type: functional
[8] = tested on: Staphylococcus aureus; experiment: In vivo anti-virulence activity against methicillin-resistant Staphylococcus aureus Mu50 infected in BALB/c mouse model assessed as reduction in bacterial load in heart at 0.4 mg bid for 3.5 days administered intraperitoneally 6 hrs post infection by serial dilution method; assay type: functional; set-up: scale not given: the % may be the effect or the level left; method in brief: as §2
[9] = tested on: Staphylococcus aureus; experiment: In vivo anti-virulence activity against methicillin-resistant Staphylococcus aureus NRS271 infected in BALB/c mouse model assessed as reduction in bacterial load in heart at 0.4 mg bid for 4.5 days administered intraperitoneally 24 hrs prior to infection by serial dilution method; assay type: functional; set-up: scale not given: the % may be the effect or the level left; method in brief: as §2
[10] = tested on: Staphylococcus aureus; experiment: In vivo anti-virulence activity against methicillin-resistant Staphylococcus aureus Mu50 infected in BALB/c mouse model assessed as reduction in bacterial load in heart at 0.1 mg bid for 3.5 days administered intraperitoneally 6 hrs post infection by serial dilution method; assay type: functional; set-up: scale not given: the % may be the effect or the level left
Method in brief: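 Mice were challenged with 1.3 × 10^9 CFU Mu50. Compound was given intraperitoneally, either 24 h before or 6 h after infection. Log10 CFU was counted in kidneys and hearts.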

[11] = tested on: Staphylococcus aureus; experiment: In vivo anti-virulence activity against methicillin-resistant Staphylococcus aureus Mu50 infected in BALB/c mouse model assessed as reduction in bacterial load in kidneys at 0.4 mg bid for 4.5 days administered intraperitoneally 24 hrs prior to infection by serial dilution method; assay type: functional; set-up: scale not given: the % may be the effect or the level left; method in brief: as §2
[12] = tested on: Trichophyton rubrum; experiment: In vitro antifungal activity against Trichophyton rubrum after 7 days by serial dilution method; assay type: functional; settings: 168 h
[13] = tested on: Staphylococcus aureus; experiment: In vivo anti-virulence activity against methicillin-resistant Staphylococcus aureus NRS271 infected in BALB/c mouse model assessed as reduction in bacterial load in heart at 0.1 mg bid for 3.5 days administered intraperitoneally 6 hrs post infection by serial dilution method; assay type: functional; set-up: scale not given: the % may be the effect or the level left; method in brief: as §2
[14] = tested on: Staphylococcus aureus; experiment: In vivo anti-virulence activity against Staphylococcus aureus Newman infected in BALB/c mouse model assessed as reduction in bacterial load in kidneys at 0.4 mg bid for 3.5 days administered intraperitoneally 6 hrs post infection by serial dilution method; assay type: functional, organism-based; method in brief: as §1
[15] = tested on: Staphylococcus aureus; experiment: In vivo anti-virulence activity against Staphylococcus aureus Newman infected in BALB/c mouse model assessed as reduction in bacterial load in heart at 0.1 mg bid for 4.5 days administered intraperitoneally 24 hrs prior to infection by serial dilution method; assay type: functional, organism-based; method in brief: as §1
[16] = tested on: Staphylococcus aureus; experiment: In vivo anti-virulence activity against methicillin-resistant Staphylococcus aureus Mu50 infected in BALB/c mouse model assessed as reduction in bacterial load in kidneys at 0.1 mg bid for 4.5 days administered intraperitoneally 24 hrs prior to infection by serial dilution method; assay type: functional; set-up: scale not given: the % may be the effect or the level left; method in brief: as §2
[17] = tested on: Staphylococcus aureus; experiment: In vivo anti-virulence activity against Staphylococcus aureus Newman infected in BALB/c mouse model assessed as reduction in bacterial load in heart at 0.1 mg bid for 3.5 days administered intraperitoneally 6 hrs post infection by serial dilution method; assay type: functional, organism-based; method in brief: as §1
[18] = target: T1, 4,4'-diapophytoene desaturase (4,4'-diaponeurosporene-forming) (Staphylococcus aureus (strain Mu50 / ATCC 700699), UniProt Q99R76); experiment: Inhibition of CrtN in methicillin-resistant Staphylococcus aureus Mu50 assessed as reduction in staphyloxanthin levels after 48 hrs by spectrophotometric method-based pigment inhibition assay; set-up: species or system Staphylococcus aureus subsp. aureus Mu50
T1 sequence (Q99R76 whole entry): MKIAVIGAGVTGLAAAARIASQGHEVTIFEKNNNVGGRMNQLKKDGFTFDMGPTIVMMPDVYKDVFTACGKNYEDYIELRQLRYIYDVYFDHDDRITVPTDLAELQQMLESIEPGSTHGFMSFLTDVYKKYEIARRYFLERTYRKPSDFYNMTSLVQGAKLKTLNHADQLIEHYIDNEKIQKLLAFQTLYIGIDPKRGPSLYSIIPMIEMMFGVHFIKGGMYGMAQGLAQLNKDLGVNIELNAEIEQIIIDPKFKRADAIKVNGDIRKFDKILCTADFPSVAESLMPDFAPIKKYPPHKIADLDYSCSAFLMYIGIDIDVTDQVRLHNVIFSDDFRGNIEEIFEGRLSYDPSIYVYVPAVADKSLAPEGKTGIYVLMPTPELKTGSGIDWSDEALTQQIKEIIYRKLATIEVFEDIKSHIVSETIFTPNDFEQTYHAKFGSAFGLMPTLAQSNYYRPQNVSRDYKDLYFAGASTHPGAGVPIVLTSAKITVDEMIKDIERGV

[19] = Cytotoxicity against HEK293 cells after 43 hrs by Alamar blue dye-based fluorescence assay; assay type: cell-based; settings: human
[20] = target: T2, 4,4'-diapophytoene desaturase (4,4'-diaponeurosporene-forming) (Staphylococcus aureus (strain Newman), UniProt O07855); experiment: Inhibition of CrtN in Staphylococcus aureus Newman after 12 resistant development passages under 0.15% v/v H2O2 assessed as reduction in staphyloxanthin levels under IC90 level after 48 hrs by spectrophotometric method-based pigment inhibition assay; set-up: species or system Staphylococcus aureus subsp. aureus str. Newman
T2 sequence (O07855 whole entry): T1 sequence (Q99R76 whole entry)

[21] = target: T3, 4,4'-diapophytoene desaturase (4,4'-diaponeurosporene-forming) (Staphylococcus aureus (strain USA300), UniProt Q2FDU6); experiment: Inhibition of CrtN in methicillin-resistant Staphylococcus aureus LAC USA300 assessed as reduction in staphyloxanthin levels after 48 hrs by spectrophotometric method-based pigment inhibition assay
T3 sequence (Q2FDU6 whole entry): T1 sequence (Q99R76 whole entry)

[22] = tested on: Staphylococcus aureus; experiment: Chemo-sensitization activity in human whole blood infected with compound-pre-treated non-pigmented Staphylococcus aureus Newman strain assessed as whole blood-induced bacterial killing by measuring survival rate at 1 uM after 6 hrs by serial dilution method (reference value: 13.3%); assay type: functional

SMILES	Activity [1]	Activity [2]	Activity [3] [%]	IC90 [4] [nM]	Activity [5]	Activity [6]	Activity [7]	Activity [8] [%]	Activity [9] [%]	Activity [10] [%]	Activity [11] [%]	MIC80 [12] [µg/mL]	Activity [13] [%]	Activity [14]	Activity [15]	Activity [16] [%]	Activity [17]	IC50 [18] [nM]	CC50 at 43 h [19] [nM]	IC50 [20] [nM]	further results
CN(C/C=C/c1ccc(-c2ccccc2)cc1)Cc1coc2ccccc12.Cl	Active	Active	>95	1.8	Active	inactive	inactive	>95	>95	>95	>95	64	>95	Active	Active	>95	Active	0.8	48100	1.8	IC50 [21]: 1.9 nM; survival at 1 µM [22]: 1.3%
CN(C/C=C/c1ccc(-c2ccccc2)cc1)Cc1cccc2cc[nH]c12.Cl	inactive	inactive	>95	2.6	inactive	inactive	inactive	>95	>95	>95	>95	> 64	>95	inactive	inactive	>95	inactive	0.4	26500	2.6	IC50 [21]: 4 nM; Activity [22]: Active
